Legend:
[1] = system: MS2 coat protein; test: apparent Kd, MS2 coat protein; higher = weaker binding; RNA-MaP array
Procedure, shortened: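 Fluorescently labeled MS2 coat protein, from 1.5 nM to 3 μM, was incubated at room temperature with designed RNAs transcribed on an Illumina sequencing chip from sequenced DNA templates. Times ran from 0.8–1.5 h at the lowest concentrations to 10–20 min at the highest, in Tris-HCl pH 7.5 buffer with KCl, MgCl2, BSA, DTT, tRNA and Tween20, with or without input ligand. Each apparent Kd is the median of per-cluster binding-curve fits, and designs with fewer than 10 measured clusters were excluded.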

[2] = system: MS2 coat protein; test: apparent Kd, MS2 coat protein; higher = weaker binding; RNA-MaP array; FMN 200 µM where present
Procedure, shortened: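 Stalled E. coli RNA polymerase produced the designs on Illumina sequencing-chip clusters. SNAP-549-labelled MS2 coat protein was added from 0.7 or 1.5 nM, doubling to 3 µM, without and then with constant ligand, in 100 mM Tris-HCl pH 7.5, 80 mM KCl, 4 mM MgCl2, BSA, DTT, yeast tRNA and Tween-20. The apparent Kd is the median of filtered per-cluster fits of green signal normalised to red-channel RNA signal and control-cluster median Fmax.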

[3] = designed as: OFF switch for flavin mononucleotide, no ligand
[4] = ligand present: flavin mononucleotide, designed as: OFF switch for flavin mononucleotide
[5] = designed as: ON switch for flavin mononucleotide, no ligand
[6] = ligand present: flavin mononucleotide, designed as: ON switch for flavin mononucleotide
[7] = designed as: OFF switch for theophylline, no ligand
[8] = ligand present: theophylline, designed as: OFF switch for theophylline
[9] = designed as: OFF switch for tryptophan, no ligand
[10] = ligand present: tryptophan, designed as: OFF switch for tryptophan

Sequence	apparent Kd [1, 3] [µM]	apparent Kd [1, 4] [µM]	apparent Kd [1, 5] [µM]	apparent Kd [1, 6] [µM]	also measured
ACAUGAGGAUCACCCAUGUUAUAGGGCAGGGAACGGAGCAUCUAGGAUAUUGUACACCGGCUACACAAGAAGGAGACCGAAGCU	0.0157	0.0123	–	–	–
GCAGAUACCAUGAGUCGACAUGAGGAUCACCCAUGUACUCCCAGAAGGAUGUACUUUGUUCAAGCAUAGGAUAUGGGCCGAACC	–	–	0.114	0.056	–
CGGUGAUAUGAAGGAUAUGCACAUGAGGAUCACCCAUGUAACCACUAGAACAAAACGUAGUAACCGCAGAAGGUCAGCAGUAGU	–	–	0.0236	0.0145	–
UGAAACUAGCCUAAGGAUAUAUAAGUGUGAACAUGAGGAUCACCCAUGUAUGGGAACAAGUGCUGAUAGAAGGUAGGAAUCUCCAA	–	–	0.0803	0.0432	–
UCUCGUGUGAAGGAUAUAGAUAUUUAACAAAAGCUAGAAGGUCAAACAUGAGGAUCACCCAUGUUUACAUAGGA	0.00877	0.0109	–	–	–
UCAAAAUGAUAGAAGGAGGCAAUACUCGCACCUAACAUGAGGAUCACCCAUGUCUGCAGGUUGACCUAGGAUAUAUGCAGUGGA	–	–	0.0146	0.00935	–
AGUACAUCGGAGAAGGUGCAAGGUUAGCUUUCGCAAGGAUAUCCACACCCUUAGUACAGUGCUACAUGAGGAUCACCCAUGUUA	0.0101	0.0102	–	–	–
UCAUAUUAAGGCGAGGAUAUACACGAUCCCACAUGAGGAUCACCCAUGUUUUGAUCAUGCCCUGUGUAGAAGGCGCACCUACGGGA	–	–	0.0789	0.0495	–
GGUCUACAUGAGGAUCACCCAUGUGAGUUCACGGCAGGAUAUGGGUGCCUUUUUAGGCUACCAGAAGGGCCCUCUG	–	–	0.0381	0.0192	–
GGAUCACAUGAGGAUCACCCAUGUCAGGAUAUUAUGCCCUCCCAGUUGCUGAGACAUUUAAGAAGGGACGUGUA	0.0135	0.0143	–	–	–
UUCUAUGUGACAGGAUAUAGACUCCACCAGUUUCUAGAAGGGUCACAGACGGAUCUUUAUUUGUCACAUGAGGAUCACCCAUGU	–	–	0.0287	0.00971	–
AUAUUUUUGUAAUGACAUGAGGAUCACCCAUGUAUCAAUGUAAGAAGGAGGAAAUAAACACGAUCCUAGGAUAUUAGGUGAUUA	–	–	0.0445	0.0353	–
AAUAUAGCAGGAUAUACAGAACACCAAUAGACUUCGUUUAGACAUGAGGAUCACCCAUGUAGAAGGGCUCAGAC	0.00985	0.00918	–	–	–
AGUUCACAGGUGAGGAUAUCGGAGCACACAGACAGCGAGAAGGCACAUGAGGAUCACCCAUGUGGUCAGAAAAC	0.00873	0.0108	–	–	–
AGCAAUACAUAAGGAUAUGACAUCCAAGAGGAAUCAGAAGGUAUGCAGGCGACAUGAGGAUCACCCAUGUAAUCAUGAGGCAAU	–	–	0.0194	0.0158	–
GAGCCACAUGAGGAUCACCCAUGUCAGGAUAUCGCAAGCGGGAAUAAGCCAACGUCUACGAGAAGGGACUAAUG	0.00979	0.0103	–	–	–
UGUUUGCAAAGAGGAUAUUGGCCAACUGCUGGACAAGAAGGCUUUUAACAAGAUCCUUACAUGAGGAUCACCCAUGUUAGCGUA	0.0693	0.115	–	–	–
GAUUCACAUGAGGAUCACCCAUGUCAGGAUAUGACUUGAGCUGUCUCCGAUCGAGCCAUCAGAAGGGACUGGAA	0.03	0.0278	–	–	–
GACGGACAUGAGGAUCACCCAUGUUCUGGCAGCGUAGGAUAUGAAGGGAUGAUUGUACGUUCAGAAGGACGACCUG	–	–	0.0103	0.00753	–
UUGCAAUAGUAGAAGGACCACUCAAGUGUGACGGUAGGAUAUACGGUACAUGAGGAUCACCCAUGUGAGACUACAGCCCUCUCC	0.02	0.0219	–	–	–
CAAGAAUGACGUACAGAUAACAAUAACGAUACCAGUACAUCAUUAUACCCUUGGCAGCGUUUCACAUGAGGAUCACCCAUGUACA	–	–	–	–	apparent Kd [1, 7]: 0.0175 µM; apparent Kd [1, 8]: 0.0184 µM
GUAGAACCGCAGAAGGCAUUGAUUCGAGAGCGAUGAGGAUAUGCUCGUCGACAUGAGGAUCACCCAUGUUUACGAUUGAGAUAU	–	–	0.0151	0.00974	–
CGGAAACAUGAGGAUCACCCAUGUGUAGAAAAGACAGGAUAUGACAAGGGCUUGAAGUGCUCAGAAGGGUCUGGAC	–	–	0.0154	0.0112	–

Sequence	apparent Kd [1, 3] [µM]	apparent Kd [1, 4] [µM]	apparent Kd [1, 5] [µM]	apparent Kd [1, 6] [µM]	also measured
AAACGGUAAGGAUAUCCACCAGGAUUGGAGCCACCUAAUUCGGAGAAGGUACAUGAGGAUCACCCAUGUCGGGU	0.146	0.124	–	–	–
CUCGUGUGAGGAUAUUGAUCACAGGUCACGGUGCAGGAAUACAAGAAGGCACAUGAGGAUCACCCAUGUAACCG	0.0157	0.045	–	–	–
UUGCAACAAACAGGAUAUACGCGGACUUCACGGGUAGAAGGGUUCGACCAGGAGAUAUCCCACAUGAGGAUCACCCAUGUCGUC	0.163	0.13	–	–	–
UCCCAGUAACAUGAGGAUCACCCAUGUUGGAGUGUGCCUGCUCAGGAUAUUCGCGGCAUAAAAGUGAAGAAGGGAGCUCAAACG	0.0131	0.0113	–	–	–
CAAUGCGGUUAGGAUACCAGCGACACACACUUCUCACAACACAUGAGGAUCACCCAUGUCCGCCCUUGGCAGCCUUGACUAAGGU	–	–	–	–	apparent Kd [1, 7]: 0.0301 µM; apparent Kd [1, 8]: 0.146 µM
ACUGAUUAUGUGAGGAUAUCGCUUUCAGGCAGAAACGAGAAGGCACAUGAGGAUCACCCAUGUUACGUCCACUG	0.00664	0.00956	–	–	–
AGCUAUUCGGGUAAGGAUAUCGAUGUUGUUACAUGAGGAUCACCCAUGUUGCUCGACAUCAGUGACGAGAAGGUACAGCGUGGUAU	–	–	0.00889	0.00879	–
CGAUCUGGCUAAGGAUAUCAAGUGCGCAUGGUUUGACAGCACAUGAGGAUCACCCAUGUAACGCAUGAGAAGGUAGGCACACAG	0.223	0.183	–	–	–
GCAUAUGCAUACAUGAGGAUCACCCAUGUGGAACUAAGGGCGAAGGAUAUGUGUUAAACUACGAGACAGAAGGUCGUGAGUAGA	–	–	0.0199	0.0152	–
UCCGGUGACCUAGGAUAUCGUUCAACUAACAUGAGGAUCACCCAUGUGGUCUGUUUUAUGCCUGUCGAGAAGGAGGUGGAUAAG	0.0642	0.0556	–	–	–
UCCGGACGUUCGGCCGCCACUAAUUUACAUGAGGAUCACCCAUGUGCCAGUGGUCCGCAGAGUAAUAGGACCGGGAACCUUGGCU	–	–	–	–	apparent Kd [1, 9]: 0.026 µM; apparent Kd [1, 10]: 0.0292 µM
UUAAAACUAGGAUAUACAUGAGGAUCACCCAUGUGAACACACAAACAAAGAAAAUAAUGUAGAAGGAGACUAUA	0.0108	0.00887	–	–	–
GCGUGUUAUAGUCAUCGUGAGCGUCCAUCCCGAGGACCGGUACGGCCGCCACUCGCCACAGGACAUGAGGAUCACCCAUGUUAUG	–	–	–	–	apparent Kd [1, 9]: 0.015 µM; apparent Kd [1, 10]: 0.017 µM
AGAUCGCAAUAAGGAUAUGCACCUAAGACUCAAAGAACUCUUGACAUGAGGAUCACCCAUGUAACGCAGAAGGUAUAUGACUCA	–	–	0.021	0.0151	–
CAGUACUGUCGAGAGGAUAUGCGGUGAUGGACAUGAGGAUCACCCAUGUUAGCGACAGCAUCACGGCAGAAGGCUCUACUGCUGC	–	–	–	–	apparent Kd [2, 5]: 0.0479 µM; apparent Kd [2, 6]: 0.0172 µM
UUUUAGGUAGGAUAUACAUUUUUUUUAUUAUCCUCAUUAUUACAUGAGGAUCACCCAUGUAGAAGGACCAUUUU	–	–	–	–	apparent Kd [2, 3]: 0.215 µM; apparent Kd [2, 4]: 0.341 µM
UGUCGCAGCAGAGGAUAUUACAUGAGGAUCACCCAUGUAUGAACCAAUAGCUGGAAACAGCAAUGUAAGAAGGCUGCUCCGACA	–	–	–	–	apparent Kd [2, 3]: 0.0117 µM; apparent Kd [2, 4]: 0.128 µM
GCCAUCGCAUGAGGAUAUGCUCCCGUUUCGGGAGCAGAAGGCAUGUCAUAAGACAUGAGGAUCACCCAUGUGGUUAAGAUGGCA	–	–	–	–	apparent Kd [2, 5]: 0.335 µM; apparent Kd [2, 6]: 0.0124 µM
AACUGACAUGAGGAUCACCCAUGUCAGGAUAUGAUUUGACGAAAUAAAAUAAGUCAUAUCAGAAGGGACAUGGA	–	–	–	–	apparent Kd [2, 3]: 0.026 µM; apparent Kd [2, 4]: 0.0469 µM
UGUCGGAGCAGAGGAUAUUACAUGAGGAUCACCCAUGUAUGAACCAAUAGCUGGGAACAGCAAUGUAAGAAGGCUGCUCCGACA	–	–	–	–	apparent Kd [2, 3]: 0.0186 µM; apparent Kd [2, 4]: 0.201 µM
CCGGAAAGGAAGGAUAUGCUAGACGAUAGUCUAGCAGAAGGUCCUACAUGAGGAUCACCCAUGUGUCCUACCGG	–	–	–	–	apparent Kd [2, 3]: 0.0452 µM; apparent Kd [2, 4]: 0.0544 µM
GCCGUAAGUGUGAGGAUAUACCUAUGGAAACAUAGGUAGAAGGCACAUGAGGAUCACCCAUGUUCUUAAUCGGC	–	–	–	–	apparent Kd [2, 3]: 0.134 µM; apparent Kd [2, 4]: 0.329 µM
AUUUAUGGCCAGAAGGACAUGAGGAUCACCCAUGUAGGAUAUGGACGAUUUUACUCGGCGGUUUGUUAAGGAAGCACCGGCGGU	–	–	–	–	apparent Kd [2, 5]: 0.00776 µM; apparent Kd [2, 6]: 0.00608 µM

From the EternaBench riboswitch data
